The values below come from ChEMBL document CHEMBL5260806, “Hydrogen peroxide activated quinone methide precursors with enhanced DNA cross-linking capability and cytotoxicity towards cancer cells” (Eur J Med Chem, 2017).

Active and inactive are the calls of the source. The calls are words filed in the database; no cut-off is given here.

Assay [1] concerns NCI-H522. Briefly: Anticancer activity against human NCI-H522 cells assessed as cell growth inhibition incubated for 48 hrs by sulforhodamine B assay. The format is functional. In a few lines:
(§1)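 NCI DTP 60-cell-line screen run at National Cancer Institute. Cells grown in RPMI 1640 with 5% fetal bovine serum and 2 mM L-glutamine, seeded at 5,000–40,000 cells/well depending on doubling time. Single-dose screen at 10 µM gives growth percentage; dose-response series gives GI50.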
(In general: Sulforhodamine B stains cellular protein and so reports cell mass.)

Assay [2] relates to A498. Briefly: Anticancer activity against human A498 cells assessed as cell growth inhibition incubated for 48 hrs by sulforhodamine B assay. The assay is classed as functional. In a few lines: (§2)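 NCI-60 screen: cell lines grown in RPMI 1640 with 5% FBS and 2 mM L-glutamine, plated in 96-well plates at 5,000–40,000 cells/well depending on doubling time. Each line has one single-dose arm at 10 µM and one dose-response arm giving GI50.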

Assay [3] has as its system SW-620. Put plainly: Anticancer activity against human SW620 cells assessed as cell growth inhibition at 10 uM incubated for 48 hrs by sulforhodamine B assay. The following applies: read-out: GI. The assay is classed as functional.
The subject of assay [4] is DU-145. Put plainly: Anticancer activity against human DU-145 cells assessed as cell growth inhibition incubated for 48 hrs by sulforhodamine B assay. The format is functional. In a few lines: as §2
For assay [5], the system named is UACC-62. Briefly: Anticancer activity against human UACC-62 cells assessed as cell growth inhibition at 10 uM incubated for 48 hrs by sulforhodamine B assay. The assay is classed as functional. The following applies: read-out: GI.
In assay [6] the test system is IGROV-1. Put plainly: Anticancer activity against human IGROV-1 cells assessed as cell growth inhibition at 10 uM incubated for 48 hrs by sulforhodamine B assay. The assay is classed as functional. The following applies: read-out: GI. The gist of the method:
as §2

Assay [7] concerns MDA-MB-468. Briefly: Anticancer activity against human MDA-MB-468 cells assessed inhibition of cell growth after 48 hrs by CellTiter-Glo luminescent assay. The assay is classed as functional, cell-based. The following applies: MDA-MB-468, 48 h. In a few lines: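 Cells grown in RPMI 1640 with 5% fetal bovine serum and 2 mM L-glutamine, seeded at 5,000–10,000 cells/well in 384-well plates, preincubated 2–3 h at 37°C, 5% CO2. DMSO stocks (20 mM) serially diluted 2-fold ten times, then added at 1:100. Exposure 48 h at 37°C. Viability read by CellTiter-Glo luminescence after 10 min at room temperature; IC50 derived.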
(In general: Cellular ATP, detected with luciferase, serves as a proxy for viable cell number.)

Assay [8] deals with ACHN. Put plainly: Anticancer activity against human ACHN cells assessed as cell growth inhibition incubated for 48 hrs by sulforhodamine B assay. The assay is classed as functional. In a few lines:
as §2

For assay [9], the system named is DNA. Put plainly: Potentiation of H2O2 induced [32P]-labeled 49-mer oligonucleotide duplex DNA 25 (unknown origin) interstrand cross-linking at pH 8 in phosphate buffer solution assessed as rate constant and measured for 24 hrs by PAGE analysis. The assay is classed as functional.
In assay [10] the test system is HOP-92. Briefly: Anticancer activity against human HOP-92 cells assessed as cell growth inhibition incubated for 48 hrs by sulforhodamine B assay. The format is functional. In a few lines: as §2
Assay [11] concerns EKVX. Briefly: Anticancer activity against human EKVX cells assessed as cell growth inhibition at 10 uM incubated for 48 hrs by sulforhodamine B assay. The following applies: read-out: GI. The format is functional. The gist of the method:
as §2

The test system of assay [12] is TK-10. Put plainly: Anticancer activity against human TK-10 cells assessed inhibition of cell growth after 48 hrs by CellTiter-Glo luminescent assay. The assay is classed as functional, cell-based. As to conditions: TK-10, 48 h. The gist of the method:
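Renal lines grown in RPMI 1640 with 5% FBS and 2 mM L-glutamine, seeded into 384-well plates at 5,000–10,000 cells/well, held 2–3 h at 37 °C, 5% CO2. DMSO stocks (20 mM) serially halved ten times and added at 1:100. Cells exposed 48 h at 37 °C; CellTiter-Glo added, 10 min at room temperature, luminescence read.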

In assay [13] the test system is U-251. Briefly: Anticancer activity against human U-251 cells assessed as cell growth inhibition incubated for 48 hrs by sulforhodamine B assay. The assay is classed as functional.
In assay [14] the test system is SNB-19. Put plainly: Anticancer activity against human SNB-19 cells assessed as cell growth inhibition at 10 uM incubated for 48 hrs by sulforhodamine B assay. The assay is classed as functional. The following applies: read-out: GI.
Assay [15] deals with SF-295. Briefly: Anticancer activity against human SF-295 cells assessed as cell growth inhibition incubated for 48 hrs by sulforhodamine B assay. The format is functional. The gist of the method:
as §1

Assay [16] has as its system SK-OV-3. Briefly: Anticancer activity against human SK-OV-3 cells assessed as cell growth inhibition at 10 uM incubated for 48 hrs by sulforhodamine B assay. The assay is classed as functional. As to conditions: read-out: GI. The gist of the method:
as §1

Assay [17] relates to NCI-H226. Put plainly: Anticancer activity against human NCI-H226 cells assessed as cell growth inhibition at 10 uM incubated for 48 hrs by sulforhodamine B assay. The assay is classed as functional. The following applies: read-out: GI. In a few lines:
as §1

Assay [18] relates to UACC-257. Put plainly: Anticancer activity against human UACC-257 cells assessed as cell growth inhibition incubated for 48 hrs by sulforhodamine B assay. The assay is classed as functional.
For assay [19], the system named is Malme-3M. Put plainly: Anticancer activity against human Malme-3M cells assessed as cell growth inhibition incubated for 48 hrs by sulforhodamine B assay. The format is functional. The gist of the method: as §1
For assay [20], the system named is HCT-116. Put plainly: Anticancer activity against human HCT-116 cells assessed as cell growth inhibition incubated for 48 hrs by sulforhodamine B assay. The format is functional. In a few lines: as §2
Assay [21] concerns NCI-H460. Put plainly: Anticancer activity against human NCI-H460 cells assessed as cell growth inhibition incubated for 48 hrs by sulforhodamine B assay. The format is functional. In a few lines: as §1
Assay [22] relates to K562. Briefly: Anticancer activity against human K562 cells assessed as cell growth inhibition at 10 uM incubated for 48 hrs by sulforhodamine B assay. The format is functional. The following applies: read-out: GI. The gist of the method: as §2
Assay [23] has as its system UO-31. Briefly: Anticancer activity against human UO-31 cells assessed as cell growth inhibition incubated for 48 hrs by sulforhodamine B assay. The assay is classed as functional.
Assay [24] deals with CLL cell. Put plainly: Induction of DNA damage in chronic lymphocytic leukemia patient lymphocytes assessed as apoptosis rate at 10 uM after 24 hrs by annexin/PI staining based flow cytometry. As to conditions: Homo sapiens. The format is functional. (A flow cytometer gives signals particle by particle.)

In the case of `COc1cc(CBr)c(B2OC(C)(C)C(C)(C)O2)c(CBr)c1`, the GI50 in assay [1], in [2], in assay [4], in assay [8], in assay [10] and in assay [13] was 2000 nM in each case. In addition, the GI50 in assay [15], in [18], in assay [19], in [20], in assay [21] and in assay [23] was 2000 nM in each case. For the same compound, the inhibition of growth at 10 µM in [3], in assay [5], in assay [6], in assay [11], in assay [14] and in [16] was less than 50% in each case. For the same compound, the inhibition of growth at 10 µM in assay [17] and in [22] was less than 50% each time. In addition, the IC50 – broadly, the concentration at which inhibition is half-maximal – in assay [7] stood at 9000 nM; in assay [12], 16200 nM. Moreover, the Ka in assay [9] is 0.000237 s⁻¹. The result in [24] was Active.
